Tests used:
Assay type in all cases: functional
[1] = system: OVCAR-4; assay: Anticancer activity against human OVCAR4 cells assessed as cell growth at 10^-5 M after 48 hrs by SRB assay; conditions: OVCAR-4, 48 h, read-out: Activity
[2] = system: EKVX; assay: Anticancer activity against human EKVX cells assessed as cell growth at 10^-5 M after 48 hrs by SRB assay; conditions: read-out: Activity
In short: (§1)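 NCI-60 single-dose screen at one concentration. Cells grown in RPMI 1640 with 5% FBS and 2 mM L-glutamine, plated at 5000–40,000 cells/well, and pre-incubated 24 h at 37 °C in 5% CO2 before DMSO-dissolved drug was added. Cells fixed with TCA, SRB-stained, absorbance read at 515 nm. Percent growth calculated against time-zero and untreated control plates.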

[3] = system: OVCAR-5; assay: Anticancer activity against human OVCAR5 cells assessed as cell growth at 10^-5 M after 48 hrs by SRB assay; conditions: OVCAR-5, 48 h, read-out: Activity
[4] = system: OVCAR-8; assay: Anticancer activity against human OVCAR8 cells assessed as cell growth at 10^-5 M after 48 hrs by SRB assay; conditions: OVCAR-8, 48 h, read-out: Activity
[5] = system: M14; assay: Anticancer activity against human M14 cells assessed as cell growth at 10^-5 M after 48 hrs by SRB assay; conditions: M14, 48 h, read-out: Activity; in short: as §1
[6] = system: NCI-H460; assay: Anticancer activity against human NCI-H460 cells assessed as cell growth at 10^-5 M after 48 hrs by SRB assay; conditions: NCI-H460, 48 h, read-out: Activity
[7] = system: SK-OV-3; assay: Anticancer activity against human SKOV3 cells assessed as cell growth at 10^-5 M after 48 hrs by SRB assay; conditions: SK-OV-3, 48 h, read-out: Activity
[8] = system: HOP-92; assay: Anticancer activity against human HOP92 cells assessed as cell growth at 10^-5 M after 48 hrs by SRB assay; conditions: HOP-92, 48 h, read-out: Activity; in short: as §1
[9] = system: SK-MEL-2; assay: Anticancer activity against human SK-MEL-2 cells assessed as cell growth at 10^-5 M after 48 hrs by SRB assay; conditions: SK-MEL-2, 48 h, read-out: Activity
[10] = system: SW-620; assay: Anticancer activity against human SW620 cells assessed as cell growth at 10^-5 M after 48 hrs by SRB assay; conditions: SW-620, 48 h, read-out: Activity
In short: (§2)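 NCI-60 single-dose screen: cells in RPMI 1640 with 5% FBS and 2 mM L-glutamine, plated at 5000–40,000 cells/well by doubling time, and preincubated 24 h at 37 °C. Compound given at one concentration from DMSO stock. Cells TCA-fixed and SRB-stained, absorbance at 515 nm. Percent growth relative to time-zero and untreated controls; inhibition % = 100 − growth %.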

[11] = system: BT-549; assay: Anticancer activity against human BT549 cells assessed as cell growth at 10^-5 M after 48 hrs by SRB assay; conditions: BT-549, 48 h, read-out: Activity; in short: as §1
[12] = system: LOX IMVI; assay: Anticancer activity against human LOXIMVI cells assessed as cell growth at 10^-5 M after 48 hrs by SRB assay; conditions: read-out: Activity; in short: as §1
[13] = system: HCT-116; assay: Anticancer activity against human HCT116 cells assessed as cell growth at 10^-5 M after 48 hrs by SRB assay; conditions: HCT-116, 48 h, read-out: Activity; in short: as §1
[14] = system: MOLT-4; assay: Anticancer activity against human MOLT4 cells assessed as cell growth at 10^-5 M after 48 hrs by SRB assay; conditions: MOLT-4, 48 h, read-out: Activity
[15] = system: UO-31; assay: Anticancer activity against human UO31 cells assessed as cell growth at 10^-5 M after 48 hrs by SRB assay; conditions: UO-31, 48 h, read-out: Activity; in short: as §2
[16] = system: NCI/ADR-RES; assay: Anticancer activity against human NCI/ADR-RES cells assessed as cell growth at 10^-5 M after 48 hrs by SRB assay; conditions: read-out: Activity
[17] = system: SN12C; assay: Anticancer activity against human SN12C cells assessed as cell growth at 10^-5 M after 48 hrs by SRB assay; conditions: read-out: Activity
[18] = system: HOP-62; assay: Anticancer activity against human HOP62 cells assessed as cell growth at 10^-5 M after 48 hrs by SRB assay; conditions: HOP-62, 48 h, read-out: Activity; in short: as §1
[19] = system: PC-3; assay: Anticancer activity against human PC3 cells assessed as cell growth at 10^-5 M after 48 hrs by SRB assay; conditions: PC-3, 48 h, read-out: Activity
[20] = system: NCI-H23; assay: Anticancer activity against human NCI-H23 cells assessed as cell growth at 10^-5 M after 48 hrs by SRB assay; conditions: NCI-H23, 48 h, read-out: Activity
[21] = system: NCI-H322M; assay: Anticancer activity against human NCI-H322M cells assessed as cell growth at 10^-5 M after 48 hrs by SRB assay; conditions: read-out: Activity
[22] = system: CCRF-CEM; assay: Anticancer activity against human CCRF-CEM cells assessed as cell growth at 10^-5 M after 48 hrs by SRB assay; conditions: read-out: Activity; in short: as §1
[23] = system: Malme-3M; assay: Anticancer activity against human MALME-3M cells assessed as cell growth at 10^-5 M after 48 hrs by SRB assay; conditions: read-out: Activity; in short: as §1
[24] = system: COLO 205; assay: Anticancer activity against human COLO205 cells assessed as cell growth at 10^-5 M after 48 hrs by SRB assay; conditions: COLO 205, 48 h, read-out: Activity; in short: as §1
[25] = system: SK-MEL-5; assay: Anticancer activity against human SK-MEL-5 cells assessed as cell growth at 10^-5 M after 48 hrs by SRB assay; conditions: SK-MEL-5, 48 h, read-out: Activity
[26] = system: UACC-257; assay: Anticancer activity against human UACC257 cells assessed as cell growth at 10^-5 M after 48 hrs by SRB assay; conditions: UACC-257, 48 h, read-out: Activity; in short: as §2
[27] = system: SR; assay: Anticancer activity against human SR cells assessed as cell growth at 10^-5 M after 48 hrs by SRB assay; conditions: read-out: Activity; in short: as §2
[28] = system: HCC 2998; assay: Anticancer activity against human HCC2998 cells assessed as cell growth at 10^-5 M after 48 hrs by SRB assay; conditions: HCC 2998, 48 h, read-out: Activity; in short: as §1
[29] = system: UACC-62; assay: Anticancer activity against human UACC62 cells assessed as cell growth at 10^-5 M after 48 hrs by SRB assay; conditions: UACC-62, 48 h, read-out: Activity; in short: as §2
[30] = system: MDA-MB-231; assay: Anticancer activity against human MDA-MB-231 cells assessed as cell growth at 10^-5 M after 48 hrs by SRB assay; conditions: MDA-MB-231, 48 h, read-out: Activity; in short: as §1
[31] = system: A498; assay: Anticancer activity against human A498 cells assessed as cell growth at 10^-5 M after 48 hrs by SRB assay; conditions: A498, 48 h, read-out: Activity; in short: as §1
[32] = system: U-251; assay: Anticancer activity against human U251 cells assessed as cell growth at 10^-5 M after 48 hrs by SRB assay; conditions: U-251, 48 h, read-out: Activity; in short: as §2
[33] = system: SF-268; assay: Anticancer activity against human SF268 cells assessed as cell growth at 10^-5 M after 48 hrs by SRB assay; conditions: SF-268, 48 h, read-out: Activity

**Q.** For O=C(NCCNc1nccc(-c2c(-c3cccc(O)c3)nc3sccn23)n1)c1ccccc1, which growth at 10 µM [1] is on record?
**A.** 98%

**Q.** And the growth at 10 µM [2]?
**A.** 94.2%

**Q.** What about the growth at 10 µM [3] of the same molecule?
**A.** 90.6%

**Q.** What about the growth at 10 µM [4] of the same molecule?
**A.** 66.6%

**Q.** What about the growth at 10 µM [5] of the same molecule?
**A.** 15.3%

**Q.** What about the growth at 10 µM [6] of the same molecule?
**A.** 42.4%

**Q.** And the growth at 10 µM [7]?
**A.** 65.1%

**Q.** What about the growth at 10 µM [8] of the same molecule?
**A.** 58.6%

**Q.** What about the growth at 10 µM [9] of the same molecule?
**A.** 45.5%

**Q.** And the growth at 10 µM [10]?
**A.** 78.2%

**Q.** And the growth at 10 µM [11]?
**A.** 61.4%

**Q.** What about the growth at 10 µM [12] of the same molecule?
**A.** 23.2%

**Q.** And the growth at 10 µM [13]?
**A.** 42.5%

**Q.** And the growth at 10 µM [14]?
**A.** 67.1%

**Q.** What about the growth at 10 µM [15] of the same molecule?
**A.** 87.7%

**Q.** What about the growth at 10 µM [16] of the same molecule?
**A.** 99.7%

**Q.** What about the growth at 10 µM [17] of the same molecule?
**A.** 66.4%

**Q.** What about the growth at 10 µM [18] of the same molecule?
**A.** 119%

**Q.** What about the growth at 10 µM [19] of the same molecule?
**A.** 68.5%

**Q.** And the growth at 10 µM [20]?
**A.** 82.6%

**Q.** And the growth at 10 µM [21]?
**A.** 101%

**Q.** And the growth at 10 µM [22]?
**A.** 47.3%

**Q.** What about the growth at 10 µM [23] of the same molecule?
**A.** 9.31%

**Q.** What about the growth at 10 µM [24] of the same molecule?
**A.** 48.5%

**Q.** What about the growth at 10 µM [25] of the same molecule?
**A.** 40.2%

**Q.** And the growth at 10 µM [26]?
**A.** 11.3%

**Q.** What about the growth at 10 µM [27] of the same molecule?
**A.** 68%

**Q.** And the growth at 10 µM [28]?
**A.** 97.8%

**Q.** What about the growth at 10 µM [29] of the same molecule?
**A.** 0.9%

**Q.** And the growth at 10 µM [30]?
**A.** 80%

**Q.** And the growth at 10 µM [31]?
**A.** 48%

**Q.** What about the growth at 10 µM [32] of the same molecule?
**A.** 61.9%

**Q.** And the growth at 10 µM [33]?
**A.** 80.7%

**Q.** Which growth at 10 µM [1] does the source give for O=C(NCCNc1nccc(-c2c(-c3cccc(O)c3)nc3sccn23)n1)c1ccccc1O here?
**A.** 96.2%

**Q.** What about the growth at 10 µM [2] of the same molecule?
**A.** 66.8%

**Q.** And the growth at 10 µM [3]?
**A.** 88.7%

**Q.** What about the growth at 10 µM [4] of the same molecule?
**A.** 41.3%

**Q.** And the growth at 10 µM [5]?
**A.** 16.7%

**Q.** What about the growth at 10 µM [6] of the same molecule?
**A.** 57%

**Q.** And the growth at 10 µM [7]?
**A.** 60.5%

**Q.** And the growth at 10 µM [8]?
**A.** 59.9%

**Q.** What about the growth at 10 µM [9] of the same molecule?
**A.** 13.9%

**Q.** What about the growth at 10 µM [10] of the same molecule?
**A.** 77.9%

**Q.** What about the growth at 10 µM [11] of the same molecule?
**A.** 45.7%

**Q.** What about the growth at 10 µM [12] of the same molecule?
**A.** 33.5%

**Q.** What about the growth at 10 µM [13] of the same molecule?
**A.** 25.9%

**Q.** And the growth at 10 µM [14]?
**A.** 46.2%

**Q.** And the growth at 10 µM [15]?
**A.** 34.6%

**Q.** And the growth at 10 µM [16]?
**A.** 73.6%

**Q.** And the growth at 10 µM [17]?
**A.** 48%

**Q.** What about the growth at 10 µM [18] of the same molecule?
**A.** 114%

**Q.** And the growth at 10 µM [19]?
**A.** 51.1%

**Q.** And the growth at 10 µM [20]?
**A.** 57.4%

**Q.** What about the growth at 10 µM [21] of the same molecule?
**A.** 72.3%

**Q.** And the growth at 10 µM [22]?
**A.** 18.9%

**Q.** What about the growth at 10 µM [23] of the same molecule?
**A.** 14.6%

**Q.** What about the growth at 10 µM [24] of the same molecule?
**A.** 66.5%

**Q.** What about the growth at 10 µM [25] of the same molecule?
**A.** 22.7%

**Q.** What about the growth at 10 µM [26] of the same molecule?
**A.** 14.8%

**Q.** And the growth at 10 µM [27]?
**A.** 63.2%

**Q.** What about the growth at 10 µM [28] of the same molecule?
**A.** 81%

**Q.** And the growth at 10 µM [29]?
**A.** 0.53%

**Q.** What about the growth at 10 µM [30] of the same molecule?
**A.** 48.4%

**Q.** What about the growth at 10 µM [31] of the same molecule?
**A.** 104%

**Q.** And the growth at 10 µM [32]?
**A.** 61.6%

**Q.** What about the growth at 10 µM [33] of the same molecule?
**A.** 62.5%
